Results from ChEMBL document CHEMBL1151472, “In vitro interactions between tacrolimus and azoles against Candida albicans determined by different methods” (2008).

Tests used:
Type in all cases: functional
Candida albicans [1] = experiment: Antimicrobial activity against azole-resistant Candida albicans isolate CA10 assessed as growth at 2 ug/ml cotreated with 0.016 ug/ml calcineurin signaling inhibitor Tacrolimus after 48 hrs by microdilution checkboard technique relative to control; parameters: scale not given: the % may be the effect or the level left
How it was run: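 Checkerboard microdilution in MOPS-buffered RPMI 1640 (pH 7.0, 2% dextrose). Final ranges: azole 0.125–128 μg/ml (FLC) or 0.008–8 μg/ml (ITR, VRC), tacrolimus 0.002–0.125 μg/ml; solvent 1% in single-drug wells. Inoculum 2.5 × 10^3 CFU/ml, 35°C, 48 h. Growth % = background-subtracted OD492 of each well / drug-free well. Triplicate on different days.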

Candida albicans [2] = experiment: Antimicrobial activity against azole-resistant Candida albicans isolate CA10 assessed as growth at 64 ug/ml co-treated with 0.016 ug/ml calcineurin signaling inhibitor tacrolimus after 48 hrs by microdilution checkboard technique relative to control; parameters: scale not given: the % may be the effect or the level left
How it was run: (§1)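 CA10 in RPMI 1640 with 2% dextrose and 0.165 M MOPS, pH 7.0. Checkerboard used twofold dilutions, with azole alone in row H and the drug-free growth control in well H1. Final inoculum was 2.5 × 10^3 CFU/ml, incubated 35°C for 48 h, with OD read at 492 nm. Growth % = background-subtracted well OD / drug-free well OD. Run in triplicate on different days.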

Candida albicans [3] = experiment: Antimicrobial activity against azole-resistant Candida albicans isolate CA10 assessed as growth at 32 ug/ml cotreated with 0.002 ug/ml calcineurin signaling inhibitor Tacrolimus after 48 hrs by microdilution checkboard technique relative to control; parameters: scale not given: the % may be the effect or the level left; how it was run: as §1
Candida albicans [4] = experiment: Antimicrobial activity against azole-resistant Candida albicans isolate CA16 cotreated with calcineurin signaling inhibitor Tacrolimus after 48 hrs by microdilution checkerboard technique; settings: isolate CA16, 48 h
How it was run: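 Checkerboard microdilution in MOPS-buffered RPMI 1640 (pH 7.0, 2% dextrose) with 2.5 × 10^3 CFU/ml for 48 h at 35°C. Final FK506 was 0.002–0.125 μg/ml. Azole finals were FLC 0.125–128 μg/ml, and ITR and VRC 0.008–8 μg/ml. MIC80 is an 80% OD492 decrease vs drug-free control. Interaction was scored by FICI (synergy ≤0.5, antagonism >4) and by ΔE from triplicates.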

SMILES: OC(Cn1cncn1)(Cn1cncn1)c1ccc(F)cc1F [FLUCONAZOLE]
- Activity (Candida albicans [1]): 20%
- Activity (Candida albicans [2]): 16%
- Activity (Candida albicans [3]): 36%
- MIC (Candida albicans [4]): 0.5 µg/mL
